Experiment: Toxicity liver stage against HepG2, at 10uM
Type: cell-based
Set-up: test concentration 10 uM, cell line HepG2-A16-CD81EGFP
Settings: human, HepG2-A16-CD81EGFP cells; read-out: INHIBITION
Procedure, shortened: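 Uninfected HepG2-A16-CD81EGFP cells, 3 × 10^3 per well, 1536-well, plated on prespotted compound at 10 μM final, parasite-free screening media added to match infected plates; puromycin 10 μM positive, DMSO 0.5% negative; run in parallel with 48 h PbLuc assay at 37 °C, 5% CO2; viability by CellTiter-Glo luminescence, normalized to controls.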

Cc1cnn(C2CCCN(C(=O)Cc3cn4ccccc4n3)C2)c1 (stereo not given)
cytotoxicity at 10 µM: -3.15%

CCn1c(=O)c2sccc2n(CC(=O)Nc2cccc(Cl)c2)c1=O
cytotoxicity at 10 µM: 0.115%

CSCc1cc(C(=O)NC2(C#N)CC2)ccc1F
cytotoxicity at 10 µM: -10.5%

O=c1[nH]c2cn(-c3cccc(F)c3)c(=O)n2n1Cc1ccc(Cl)cc1
cytotoxicity at 10 µM: 8.53%

c1ccc(OCCNc2ncnc3sc4c(c23)CCNC4)cc1
cytotoxicity at 10 µM: 45.4%

COC(=O)CN(C(=O)c1ccc(-n2ccnc2)cc1)C1CC1
cytotoxicity at 10 µM: -5%

CSCC(CCO)NC(=O)c1cccc(Cl)c1F (stereo not given)
cytotoxicity at 10 µM: 19%

c1ncn(Cc2cn3c(n2)CN(CC2CCCC2)CC3)n1
cytotoxicity at 10 µM: -127%

CC(C)NC(=O)NCCn1cnc(C2CCCC2)cc1=O
cytotoxicity at 10 µM: -0.373%

O=C(N1CCCC1)N1CCOCC2(C1)CN(c1ccccc1)C(=O)CO2 (stereo not given)
cytotoxicity at 10 µM: 4.77%

CN(C)C(=O)[C@@H]1C[C@@H]2CCN(Cc3ccncc3)C[C@@H]2O1
cytotoxicity at 10 µM: 6.36%

O=C(C1CC1)N1CCC2(CC1)COCCN2Cc1ccc(F)cc1
cytotoxicity at 10 µM: -69.4%

CC(C)c1nc(O)c2nnn(C[C@H]3CCCN(Cc4ccsc4)C3)c2n1
cytotoxicity at 10 µM: 1.8%

CCN(CCS(=O)(=O)CC)CC1CCCO1 (stereo not given)
cytotoxicity at 10 µM: -0.157%

O=C(c1ccc(O)cc1)N1C[C@@H]2CCN(c3cccnc3)C[C@@H]2C1
cytotoxicity at 10 µM: -50.9%

Cc1cnccc1-n1nc(C(C)C)nc1CCc1cnccn1
cytotoxicity at 10 µM: 1.92%

c1ccc(CN2C[C@H]3CC[C@@H](C2)N(Cc2nnc(C4CC4)o2)C3)cc1
cytotoxicity at 10 µM: -8.42%

Cc1n[nH]c(C)c1NC(=O)CN1CCc2c(nc(C3CC3)n2C)C1
cytotoxicity at 10 µM: -3.15%

CN(C)C(=O)N1CCc2ccc(=O)[nH]c2CC1
cytotoxicity at 10 µM: 5.39%

Cc1ccc(CN(Cc2ccccn2)C(=O)[C@H]2CC[C@@H](N)C2)s1
cytotoxicity at 10 µM: -0.327%

CC(C)c1nc2cc(NC(=O)Cn3ccccc3=O)ccc2o1
cytotoxicity at 10 µM: -17.8%

CCOc1ncccc1C(=O)N1CCCC1Cn1cc(C)cn1 (stereo not given)
cytotoxicity at 10 µM: 0.787%

Cc1nc(CN(C)C(=O)C2CCC(=O)N(CCN(C)C)C2)cs1 (stereo not given)
cytotoxicity at 10 µM: 8.08%

Cn1cnc2c(N3CCOCC3)nc(C3CCNCC3)cc21
cytotoxicity at 10 µM: 2.98%

Cn1ccnc1C(=O)N[C@@H]1CN(Cc2ccoc2)[C@@H]2CCCO[C@@H]21
cytotoxicity at 10 µM: -99.9%

Cc1ccc(N2CCC(NC(C)c3ccc(C)o3)CC2)nc1 (stereo not given)
cytotoxicity at 10 µM: -6.59%

Cc1cc(NC(=O)NCc2nncn2C)ccc1OC(C)C
cytotoxicity at 10 µM: 6.23%

CC(=O)c1ccc(NC(=O)C(NC(=O)Nc2ccccc2)C(C)C)cc1 (stereo not given)
cytotoxicity at 10 µM: -0.719%

CCN(CCc1nccs1)C(=O)c1sccc1C
cytotoxicity at 10 µM: -0.682%

CC(C)(C)Cc1nnc(NCc2cccc(C#N)c2)o1
cytotoxicity at 10 µM: -16.1%

OC(CN1CCCCc2ccccc21)Cn1cccn1 (stereo not given)
cytotoxicity at 10 µM: 5.55%

CN(C)CCN1C[C@@H]2CN(S(=O)(=O)c3cccs3)C[C@@H]2C1=O
cytotoxicity at 10 µM: 0.0221%

COc1ccc(-c2cn3c(n2)CO[C@@H](CNCc2ccccn2)C3)cc1
cytotoxicity at 10 µM: -11.8%

COc1cccc(NC(=O)CN2CCN(S(C)(=O)=O)CC2)c1
cytotoxicity at 10 µM: -1%

CC(C)(CO)Nc1cc(-c2cn[nH]c2)ncn1
cytotoxicity at 10 µM: -1.44%

Cc1ccc(NC(=O)NCCn2cnc(C)c(C)c2=O)cc1F
cytotoxicity at 10 µM: 3.22%

CN(C)CCN1C(=O)CCCC12CCCN(Cc1cccs1)C2 (stereo not given)
cytotoxicity at 10 µM: 0.199%

CCn1ncc(C(=O)NCCc2nc(-c3ccc(C)cc3)n[nH]2)c1C
cytotoxicity at 10 µM: 8%

CCC1=N[C@@]2(CC[C@@H]3CN(C(=O)NCc4cccc(F)c4)C[C@@H]32)C(=O)N1
cytotoxicity at 10 µM: -69.4%

Cc1c(C(=O)NS(=O)(=O)c2ccc(F)cc2)cnn1CC(C)C
cytotoxicity at 10 µM: -6.63%

Cc1nnc(CN(C)CCOc2cccc(Cl)c2)o1
cytotoxicity at 10 µM: 12.8%

COc1ncccc1C(=O)Nc1ccccc1-c1ccc(=O)n(C)n1
cytotoxicity at 10 µM: -0.843%

CC(C)c1ncncc1C(=O)N1CCN(Cc2cccnc2)CC1
cytotoxicity at 10 µM: -5.85%

COCC(NC(=O)c1cn(-c2cccc(Cl)c2F)nn1)C1CC1 (stereo not given)
cytotoxicity at 10 µM: 11.1%

CCn1ncc2c1CCCC2NCc1ccc(C)s1 (stereo not given)
cytotoxicity at 10 µM: -6.73%

Cc1nc(CN2CCCC(N(C)Cc3cnn(C)c3)C2)no1 (stereo not given)
cytotoxicity at 10 µM: -7.72%

CN(Cc1ccc2c(c1)OCCO2)C(=O)Cn1ccccc1=O
cytotoxicity at 10 µM: 1.2%

CCOCC1COCCC12CCN(C(=O)C1=CCCC1)CC2 (stereo not given)
cytotoxicity at 10 µM: -2.35%

CC(C)(C)c1cc(CN2CC[C@@H](NC(=O)c3cccnc3)[C@H](O)C2)n[nH]1
cytotoxicity at 10 µM: -13.2%

COCCOCC(=O)N1C[C@@H]2CC[C@H](Oc3cccc(F)c3)[C@@H]2C1
cytotoxicity at 10 µM: -26%

O=C(NCc1cccnc1N1CCCCC1)c1ccc2[nH]nnc2c1
cytotoxicity at 10 µM: -1.19%

N#Cc1ccc(OC2CCN(CC(=O)NCC3CCCO3)CC2)cc1 (stereo not given)
cytotoxicity at 10 µM: 34.8%

Cc1nn(C)c2c(N3CCN(C(=O)NC4CCCCC4)CC3)ncnc12
cytotoxicity at 10 µM: 9.09%

CN(Cc1ccc(F)c(F)c1)Cc1cc2c(cc1Br)OCCO2
cytotoxicity at 10 µM: -140%

Cc1ccc(NC2CCN(C(=O)c3cc4c(s3)CCC4)CC2)nn1
cytotoxicity at 10 µM: -3.48%

COCCC1(CNC(=O)NCC2CCCN(C)C2)CCC1 (stereo not given)
cytotoxicity at 10 µM: -1.11%

Cn1cc(C(=O)NCCc2csc(-c3ccccc3)n2)ccc1=O
cytotoxicity at 10 µM: -6.7%

Cc1ccc(C)c2c(O)cc(CN3CCC(c4nncn4C)CC3)nc12
cytotoxicity at 10 µM: -2.24%

CNC(=O)c1cccc(NC(=O)NC(C)CCc2cccn2C)c1C (stereo not given)
cytotoxicity at 10 µM: -1.39%

c1ccc(OC2C[C@@H]3CN(Cc4cnccn4)C[C@@H]3C2)cc1 (stereo not given in full)
cytotoxicity at 10 µM: -5.92%

C[C@]1(O)CN(Cc2cscn2)CC[C@@H]1Oc1cccc(F)c1
cytotoxicity at 10 µM: 7.08%

Cc1ccc2c(c1)N(C(=O)C1CCCOC1)CCC2 (stereo not given)
cytotoxicity at 10 µM: 5%

Cc1cccc(C)c1OC1CN(C(=O)C2CC(=O)N(C(C)(C)C)C2)C1 (stereo not given)
cytotoxicity at 10 µM: 0.213%

Cc1n[nH]c2c1C(c1ccsc1)SCC(=O)N2 (stereo not given)
cytotoxicity at 10 µM: 4.21%

COc1ccc2cc(-c3n[nH]cc3CN3CCSCC3)ccc2c1
cytotoxicity at 10 µM: 2.22%

Cc1c(C(=O)N2CCCC(n3cncn3)C2)cnn1C (stereo not given)
cytotoxicity at 10 µM: -9.84%

Cc1nc[nH]c1CN1CCCN(c2nc3ccccc3s2)CC1
cytotoxicity at 10 µM: 33%

N#Cc1cnc(N2CCC3(CC2)OCCO3)nc1N
cytotoxicity at 10 µM: 3.51%

O=C(N[C@@H]1CN(Cc2cccs2)[C@@H]2CCCO[C@@H]21)c1cscn1
cytotoxicity at 10 µM: -4.6%

CS(=O)(=O)N1CCCC(Cc2ccnc(Nc3ccccn3)c2)C1 (stereo not given)
cytotoxicity at 10 µM: 5.46%

CC(Nc1nc2c(cnn2C)c(=O)[nH]1)c1ccc2c(c1)CCCC2 (stereo not given)
cytotoxicity at 10 µM: 9.62%

Cn1cnc2c1C(COCc1cccnc1)N(Cc1ccccn1)CC2 (stereo not given)
cytotoxicity at 10 µM: -13.3%

O=C(NC1CC1)[C@@]12CCO[C@@H]1CCN(Cc1ccc3c(c1)OCO3)C2
cytotoxicity at 10 µM: -2.87%

CC(C)NC(=O)c1nc2c(s1)CCCN2Cc1ccccc1
cytotoxicity at 10 µM: 18.3%

CCN1CCCC(O)(CNCc2ccccc2F)C1 (stereo not given)
cytotoxicity at 10 µM: -5.66%

CCN(Cc1ccccc1Cl)Cn1nc(C)c2c(C)onc2c1=O
cytotoxicity at 10 µM: -2.34%

CCN(CC)C(CNCc1ccc(C)o1)c1ccco1 (stereo not given)
cytotoxicity at 10 µM: 3.23%

CC(C)[C@H]1CN(Cc2nccn2C)C[C@@H]1NC(=O)COCC(N)=O
cytotoxicity at 10 µM: -0.0298%

COc1ccccc1-c1cc(C(=O)N(C)C)nc2c1cnn2C
cytotoxicity at 10 µM: 7.83%

Cc1ccc2nc(C3CCCN3Cc3scnc3C)[nH]c2c1 (stereo not given)
cytotoxicity at 10 µM: 8.2%

Cc1nn(C)c(C)c1C1CCCN1Cc1noc(C2CC2)n1 (stereo not given)
cytotoxicity at 10 µM: -6.95%

CCCS(=O)(=O)C(C)C(=O)Nc1ccc2oc(C3CC3)nc2c1 (stereo not given)
cytotoxicity at 10 µM: 5.3%

O=C(c1ccncn1)N1CCC[C@]2(C[C@H](Oc3ncccc3F)CO2)C1
cytotoxicity at 10 µM: -0.588%

CCN(C(=O)c1nc2c(s1)CCCN2S(C)(=O)=O)C(C)C
cytotoxicity at 10 µM: 3.99%

Cc1nc(CN2CCCC2c2nc(C(C)C)no2)cs1 (stereo not given)
cytotoxicity at 10 µM: -9.7%

COc1ccc(CN(Cc2ccccn2)Cc2cncn2C)cc1
cytotoxicity at 10 µM: 9.65%

Cc1ccc(CN(C(=O)NCCNC(=O)c2cccnc2)C(C)C)o1
cytotoxicity at 10 µM: -6.06%

O=C(C1CCC1)N1CCC2(COCc3cnc(N4CCOCC4)nc32)C1 (stereo not given)
cytotoxicity at 10 µM: -11.8%

Oc1cccc(CN2C[C@@H]3CC[C@H]2CN(Cc2cccnc2)C3)c1
cytotoxicity at 10 µM: -121%

O=C1CCCN1C1CCCN(CCn2cc(Cl)cn2)C1 (stereo not given)
cytotoxicity at 10 µM: -0.626%

CC1CCCN(c2ncc(-c3ccccc3F)c(-c3nccn3C)n2)C1 (stereo not given)
cytotoxicity at 10 µM: 26.8%

O=C(CNc1ccc(OC2CCOC2)cc1)NCc1ccco1 (stereo not given)
cytotoxicity at 10 µM: 5.03%

O=C(c1ccc2c(c1)OCCCO2)N1CCCC(n2ccnc2)C1 (stereo not given)
cytotoxicity at 10 µM: 0.893%

COc1ccc(Cc2nnc(NC(=O)C3CC34CCC4)s2)cc1OC (stereo not given)
cytotoxicity at 10 µM: -2.21%

Fc1ccc(CN2CCc3ncnc(C4CC4)c3CC2)cc1
cytotoxicity at 10 µM: -147%

CC(C)COCCC(=O)Nc1c(-c2ccc(F)cc2)ncn1C
cytotoxicity at 10 µM: -1.18%

O=C(CN1CCOCC1)N(c1ccccc1)c1ccccc1
cytotoxicity at 10 µM: -11.8%

Cc1cc(N2Cc3cnc(CC(C)C)nc3C2)nc(N)n1
cytotoxicity at 10 µM: -5.64%

CC(=O)N1N=C(c2ccccc2)OC1C(=O)NCCc1ccc(O)cc1 (stereo not given)
cytotoxicity at 10 µM: -4%

CCNC(=O)CS(=O)(=O)NC1CCC(C)CC1 (stereo not given)
cytotoxicity at 10 µM: -4.57%

Cc1ccc(-c2nc(CNC3CCc4ncnn4C3)cs2)cc1 (stereo not given)
cytotoxicity at 10 µM: -9.27%

CC(C)NC(=O)[C@@H]1CN(Cc2ccc3c(c2)OCO3)C[C@H]2OCC[C@H]21
cytotoxicity at 10 µM: 3.65%

CCS(=O)(=O)N(C)C1CCN(C(=O)c2ccc(Cl)cc2)CC1
cytotoxicity at 10 µM: -5.87%

CCN(CC)c1ccc(C(=O)N2C[C@H]3CC[C@@H](C2)N(CCOC)C3)cc1
cytotoxicity at 10 µM: -12.3%

CCS(=O)(=O)N1CCc2c(COCc3ccncc3)cncc2C1
cytotoxicity at 10 µM: -84.1%

CNc1nc(CNC(=O)Nc2cc(Cl)ccc2F)cs1
cytotoxicity at 10 µM: -6.95%

C[C@@H]1CN(C(=O)c2ccncc2)CC[C@@]1(O)C1CCOCC1
cytotoxicity at 10 µM: 0.301%

CS(=O)(=O)CC(=O)N1C[C@@H]2CN(Cc3ccoc3)CCO[C@@H]2C1
cytotoxicity at 10 µM: -69.2%

CSc1ccc(CN(C(=O)c2cc[nH]n2)C2CC2)cc1
cytotoxicity at 10 µM: -44.4%

Cc1nsc(NC(=O)N2CCCCC2CCO)n1 (stereo not given)
cytotoxicity at 10 µM: -45.7%

Source: ChEMBL document CHEMBL4513216, “Probing the Open Global Health Chemical Diversity Library for Multistage-Active Starting Points for Next-Generation Antimalarials” (ACS Infect Dis, 2020)
